proCasp3 act – activators of human procaspase-3; actives 0.11% (n = 330,000); recombinant procaspase-3 D3A, Ac-DEVD-pNA absorbance 405 nm; activation, % at 8.5 µM; AID 463141;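 active means activation above the mean of all tested compounds plus 3 SD, cut at about 21% in these data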;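 further: 0% = DMSO alone and 100% = DMSO wells spiked with extra 5 µM PC-3 D3A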
Target sequence (P42574 whole entry D9A/D28A/D175A): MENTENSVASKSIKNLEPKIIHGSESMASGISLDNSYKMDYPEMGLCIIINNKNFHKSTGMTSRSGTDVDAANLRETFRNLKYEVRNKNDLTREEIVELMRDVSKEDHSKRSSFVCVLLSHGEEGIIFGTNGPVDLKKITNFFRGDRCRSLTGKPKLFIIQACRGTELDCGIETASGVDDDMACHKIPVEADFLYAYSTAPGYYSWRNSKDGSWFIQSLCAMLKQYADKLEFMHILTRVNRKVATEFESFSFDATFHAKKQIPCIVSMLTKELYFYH
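Evaluation: percent activation relative to control range; Material: Procaspase-3 D3A mutant, all three cleavage aspartates alanine; Compound: single dose, 8.5 µM nominal compound, 0.8% DMSO; Replication: one well per compound; Signal: absorbance at 405 nm, 0 and 120 min; Schedule: 1 h preincubation plus 2 h reaction at 25 °C.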
GAA850 FXN act – activators of GAA850 frataxin (FXN) promoter; HEK293 lucGAA850 FXN promoter luciferase reporter, 24 h; percent of 10 µM SAHA response; activation, % at 6 µM; AID 540364; actives 0.56% (n = 360,000);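 active means activation above the average of all compounds screened plus 3 SD, cutoff fixed separately per campaign, cut at about 7.5% in these data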;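 further: 0% = DMSO wells and 100% = 10 µM SAHA wells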
procasp7 counter – counter-screen for procaspase-3 activators: activators of human procaspase-7; P55210; recombinant procaspase-7, Ac-DEVD-pNA absorbance 405 nm; D23A/D198A/D206A triple mutant, cannot self-cleave; scale: DMSO 0, 5 µM enzyme 100; activation, % at 8.5 µM; actives 0.093% (n = 330,000);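 active means percent activation above the screen-wide mean plus 3 SD, cut at about 25% in these data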
Target sequence (P55210 whole entry D23A/D198A/D206A): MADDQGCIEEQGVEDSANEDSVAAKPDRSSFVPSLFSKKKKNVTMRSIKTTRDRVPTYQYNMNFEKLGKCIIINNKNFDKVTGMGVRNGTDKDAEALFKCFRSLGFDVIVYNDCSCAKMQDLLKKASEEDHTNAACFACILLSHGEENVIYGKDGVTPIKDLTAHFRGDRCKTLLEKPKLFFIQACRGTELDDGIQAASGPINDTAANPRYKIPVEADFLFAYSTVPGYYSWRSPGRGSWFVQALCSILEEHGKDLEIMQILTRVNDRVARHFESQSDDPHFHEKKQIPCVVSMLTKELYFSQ
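signal = Epi-absorbance of released pNA at 405 nm, two timepoints | assay system = Uncleavable procaspase-7 mutant enzyme | reagent = Ac-DEVD-pNA substrate, 400 µM as added | times = 1 h enzyme–compound preincubation and 2 h substrate reaction, both 25 °C | benchmarks = low DMSO alone, high DMSO plus 5 µM PC-7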
GAA30 counter – GAA30 FXN promoter activation counter-screen | shares compounds with GAA850 FXN act | HEK293 lucGAA30 FXN promoter luciferase, 24 h; DMSO = 0%, 5 µM ipriflavone = 100% | activation, % at 6 µM | actives 66% (n = 1,900) | AID 588350;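 active means mean activation above the mean of solvent-only control wells plus 3 SD, cut at about 22% in these data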;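 further: counterscreen of GAA850 promoter hits where activity marks nonselective or luminescence artifacts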
FXN GAA850 conf – GAA850 FXN promoter activation confirmation; actives 86% (n = 1,900); shares compounds with GAA850 FXN act; activation, % at 6 µM; HEK293 lucGAA850 FXN promoter luciferase reporter, 24 h; 100% = activation by SAHA;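 active means mean activation above a set limit taken from the primary screen, cut at about 8% in these data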;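 further: 0% = DMSO wells and 100% = 10 µM SAHA wells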
* hit, by the source's call; / = no result shown. Rows were chosen to be rich in hits. Some 0.7% of all compounds tested hit in one or more screens of this group.

SMILES	proCasp3 act	GAA850 FXN act	procasp7 counter	GAA30 counter	FXN GAA850 conf
O=C(CCc1ccccc1)c1ccc2c(c1)OCCCO2	-1	2	-1	/	/
O=C1OCCN1C(=O)[C@H]1[C@H](c2ccc(F)cc2)C(c2cccc(Cl)c2)=NN1c1ccc(Br)cc1	19	-1	15	/	/
Cc1cc(C(C)(C)C)cc(S(=O)(=O)NCCc2ccncc2)c1C	3	4	4	/	/
Oc1ccccc1C=NNC(=S)NC1CC2C=CC1C2 (stereo unspecified)	/	1	/	/	/
N#Cc1cc(O)c(-n2nnc3ccccc32)cc1C#N	3	0	-5	/	/
Cc1cccc(OCc2ccc(C(=O)N3CCOCC3)o2)c1	-2	-1	11	/	/
Cc1nc(NCc2ccco2)c2c(C)c(C)sc2n1	-2	-7	-2	/	/
CC(=O)NC1C(=O)N=C(SC(C)C(=O)Nc2cccc(Cl)c2)NC1=O (stereo unspecified)	-1	2	-3	/	/
COc1ccc(-c2cnn3c4c(c(C)nc23)CCN4C(C)C)cc1OC	3	9.8*	-1	80*	36*
CC(C)C[C@@]12C(=O)N(c3cccc(Cl)c3)C(=O)N1[C@H](c1ccc(Br)cc1)[C@@H]1C(=O)N(C(C)(C)C)C(=O)[C@@H]12	2	15*	-5	33*	18*
O=C1OC(/C(=C\Nc2ccc(F)cc2F)[N+](=O)[O-])c2ccccc21 (stereo unspecified)	-6	4	6	/	/
CCNc1nc(NCC)nc(N(C)/N=C/c2ccco2)n1	-7	2	-9	/	/
O=c1oc2ccccc2cc1-c1csc(NN=C2CCCCC2)n1	-9	1	-3	/	/
COC(=O)[C@]1(C)N[C@H](CN(C)C(=O)Nc2ccccc2)[C@@H]2C(=O)N(Cc3ccccc3)C(=O)[C@@H]21	12	9.4*	4	22*	9.8*
C[C@H](CO)N1C[C@H](C)[C@@H](CN(C)S(=O)(=O)c2cccc(F)c2)Oc2ncc(Br)cc2C1=O	/	0	/	/	/
N#C/C(=C\c1cccs1)c1nc2ccccc2[nH]1	-3	6	-3	/	/
COC(c1ccc(Cl)cc1)(c1ccc(Cl)cc1)C(Oc1nc(C)cc(C)n1)C(=O)O (stereo unspecified)	-3	1	18	/	/
N#C/C(=C/c1ccco1)c1nc2ccccc2s1	3	7.7*	-9	142*	45*
COCCN(CC(=O)Nc1cccc(C)c1C)C(=O)c1ccc(-n2cccn2)cc1	15	1	1	/	/
O=c1[nH]nc(CNc2ccc(C(F)(F)F)cc2)c2ccccc12	7	5	-5	/	/
O=C(CN(C1CCCCC1)S(=O)(=O)c1ccccc1)NCC1CCCO1 (stereo unspecified)	/	-1	/	/	/
CC1CCC(NC(=O)CNC(=O)c2cccs2)CC1 (stereo unspecified)	2	0	8	/	/
Cn1c(=O)cc(OCCCC(=O)Nc2cccc(Cl)c2)c2ccccc21	/	1	/	/	/
CCOc1ccc(Nc2ncnc3c2cnn3-c2ccccc2)cc1	8	13*	9	67*	21*
O=C(c1cc(COc2ccc(F)cc2Cl)on1)N1CCSCC1	2	10*	4	110*	44*
SMILES	proCasp3 act	GAA850 FXN act	procasp7 counter	GAA30 counter	FXN GAA850 conf
CC(C)c1nnc(NC(=O)c2nc(S(=O)(=O)Cc3ccccc3F)ncc2Cl)s1	-6	/	-4	/	/
O=C1OC(C(=O)Nc2ccccc2)Cc2ccccc21 (stereo unspecified)	-4	3	-6	/	/
CCC(=O)Nc1c(C#N)c2nc3ccccc3nc2n1C1CCCCC1	4	3	5	/	/
COc1ccccc1NC(=O)CON=C(N)CC(=O)NC1CCCCC1	4	2	3	/	/
CCOC(=O)c1c(NC(=O)COC(=O)Cc2c[nH]c3ccccc23)sc(C(=O)N(C)C)c1C	-4	2	8	/	/
O=C(CNC(=O)c1ccc2c(c1)OCCO2)N/N=C/c1ccc([N+](=O)[O-])cc1	0	0	-5	/	/
CC(=O)Nc1ccc(NC(=O)CSc2cn(CC(=O)N3CCOCC3)c3ccccc23)cc1	-3	0	-1	/	/
O=C1CCc2cc(NS(=O)(=O)c3ccccc3)cc3c2N1CC3	2	0	2	/	/
Cc1ccc(NC(=O)C2Cc3ccccc3C(=O)O2)cc1 (stereo unspecified)	5	8.3*	5	86*	33*
N#Cc1cc2c(nc1SCC(N)=O)CCCCC2	-5	9.6*	2	108*	38*
N#Cc1cc(Oc2cccc3cccnc23)c(-n2nnc3ccccc32)cc1C#N	-7	7.7*	-8	-1	15*
COc1ccccc1OCCNC(=O)CCNC(=O)c1ccccc1OC	-3	1	6	/	/
COc1ccc2sc(-c3ccc(SC)cc3)c(C#CCO)c2c1	7	1	10	/	/
O=C(c1ccc(NS(=O)(=O)c2cccc3cccnc23)cc1)N1CCCCC1	1	0	7	/	/
COc1cc(/C=N/NC2=NCCCCC2)ccc1O	6	0	10	/	/
Cn1ncc(N=Cc2ccccc2)c1C(N)=O	4	-1	-13	/	/
NC(=O)c1c(NC(=O)c2ccccc2C(=O)O)sc2c1CCCC2	7	2	5	/	/
N#CCOC(=O)C1CSC2(c3ccc(Br)cc3)CCC(=O)N12 (stereo unspecified)	4	0	12	/	/
Cc1ccnc(Nc2nc(-c3ccc(O)c(O)c3)cs2)c1	-12	17*	-23	91*	42*
Cc1ccc(S(=O)(=O)N(C)c2ccc(OCC(=O)N3CCCCC3)cc2)cc1	4	-1	1	/	/
O=C(NCc1ccc2c(c1)OCO2)c1nc(S(=O)(=O)Cc2ccccc2)ncc1Cl	-9	7.9*	-29	38*	70*
O=C1OC(/C(=C\Nc2cc(Cl)ccc2O)[N+](=O)[O-])c2ccccc21 (stereo unspecified)	-1	12*	-24	51*	5
COC(=O)c1ccc(COC(=O)CNC(=O)c2ccc(-c3ccccc3)cc2)cc1	-3	8.1*	7	76*	22*
NS(=O)(=O)c1ccc(NC(=O)c2cc(Cl)sc2Cl)cc1	6	1	2	/	/
Fc1ccccc1/C=N/Nc1ncnc2nc[nH]c12	7	11*	-4	98*	47*
O=C(CNC(=O)c1ccccc1)N=Nc1c(O)[nH]c2ccc(Br)cc12	-10	1	-7	/	/
Cc1ccc(OCc2cc(C(=O)N3CC4C[C@@H]5CC3C[C@H](C4)C5)no2)cc1C	-2	9.0*	4	97*	31*
CC1=CC(C)(C)Nc2ccc(OC(=O)CCN3C(=O)c4ccccc4C3=O)cc21	-1	11*	4	-16	23*
CC(=O)c1ccc(NC(=S)NC(=O)c2c(Cl)c(C)nn2C)cc1	10	8.8*	-8	23*	7
C=CCn1nnc2sc3c(c2c1=O)CCC(C)C3 (stereo unspecified)	1	8.7*	1	71*	30*

Source: PubChem
